Assay results as given in PubChem BioAssay AID638 (SRMLSC, 2007).
About 65 (5%) of roughly 1,300 compounds were called active.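 How the source made its calls: active means growth inhibition reaching a set limit at one or more tested doses; inactive means the rest.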 Only a sample is shown. Results with a measured potency or affinity are listed apart.

Assay: growth inhibition of wild-type E. coli, dose response, BW25113 wild type, OD615 (AID 638)
Settings: at 100 µM (top of the series) unless noted
Outline: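 assay system = wild-type Escherichia coli strain BW25113 growth | medium = Kanamycin-supplemented LB broth | measured by = optical density (absorbance) at 615 nm | timing = bacterial exposure to compound 20 h at 37 °C | doses = compound concentration series | measure = IC50 from 4-parameter logistic, bounds fixed 0–100% | controls = chloramphenicol 30 µM control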
In the case of CCCCOc1ccc(S(=O)(=O)N2CCCCCC2)cc1, the growth inhibition is reported as 6.59% (inactive). For O=C(Cn1c2c(c(-c3ccccc3)cc1=O)CCCC2)N1CCCCCC1, the growth inhibition was 3.36% (inactive). In the case of N#Cc1c(NC(=O)c2ccc(Br)o2)n(-c2ccccc2)c2nc3ccccc3nc12, the growth inhibition is reported as -13.4% (inactive). In the case of COc1ccc(CNC(=O)c2cc(-c3ccccc3OC)on2)cc1, the growth inhibition is reported as 10.6% (inactive). For CCCN(CCC)C(=O)CSc1nc2ccccc2c(=O)n1C1CCCC1, the growth inhibition was -6.85% (inactive). With CCN(CC)S(=O)(=O)c1ccc2[nH]cc(C(=O)NCCC3=CCCCC3)c(=O)c2c1 the growth inhibition was -6.85% (inactive). In the case of CCn1c2ccccc2c2cc(NC(=O)c3ccco3)ccc21, the growth inhibition is reported as -3.49% (inactive). For O=C(CSc1nnc2scc(-c3ccccc3)n12)Nc1nsc(-c2ccccc2)n1, the growth inhibition was -9.04% (inactive). With O=C(NCc1ccco1)c1cc2sccc2n1Cc1ccccc1 the growth inhibition was -6.37% (inactive). With O/N=C(\c1ccc(Cl)cc1)c1cc2ccccc2o1 the growth inhibition was 8.62% (inactive). In the case of COc1ccc(C2CC(c3ccccc3)n3nc(NC(=O)c4cccs4)nc3N2)cc1 (stereo not given), the growth inhibition is reported as 3.83% (inactive). For CC1CCN(c2nc3ccccc3nc2C(C#N)S(=O)(=O)c2ccccc2)CC1 (stereo not given), the growth inhibition was -11.4% (inactive). With CC(C)COC(=O)NCCOC(=O)Nc1cccc(Cl)c1 the growth inhibition was 18.9% (inactive). For Cn1c(=O)c(C(=S)NC(=O)C2CC2)c(N)n(Cc2ccccc2)c1=O, the growth inhibition was -3.57% (inactive). For CCOC(=O)c1cn(CC)c2cc(N3CCCCC3)c(F)cc2c1=O, the growth inhibition was -6.06% (inactive). For C=C(C)COc1ccc(-c2n[nH]c(C)c2-c2ccccc2OC)c(O)c1, the growth inhibition was 8.4% (inactive). For COC(=O)c1ccccc1NC(=O)N1c2ccccc2CC1C (stereo not given), the growth inhibition was 3.49% (inactive). For O=C(CS(=O)(=O)c1ccccc1)Nc1nc(-c2ccccc2)cs1, the growth inhibition was 7.34% (inactive). In the case of Cc1ccc(Cn2ccc(NC(=O)c3cc(CC(C)C)on3)n2)cc1, the growth inhibition is reported as 0.62% (inactive). For CCOc1ccccc1N1CCN(Cc2ccc(Br)s2)CC1, the growth inhibition was -0.45% (inactive). For CSCCOC(=O)C1=C(C)NC(=O)CC1c1ccccc1Cl (stereo not given), the growth inhibition was 3.74% (inactive). In the case of O=C(CN(Cc1ccc2c(c1)OCO2)C(=O)CSc1nc2ccccc2o1)NC1CCCCC1, the growth inhibition is reported as -6.97% (inactive). For COc1ccc(Cl)cc1N1CCN(CCNC(=O)Nc2ccccc2C)CC1, the growth inhibition was -2.62% (inactive). For COc1ccccc1OCC(=O)N(Cc1nc(-c2ccccc2)no1)C1CCCCC1, the growth inhibition was -2.24% (inactive). In the case of c1ccc(-n2nnnc2Oc2cccc3cccnc23)cc1, the growth inhibition is reported as 2.63% (inactive). For O=C(Nc1ccc(Cl)c(Cl)c1)N1CCSC1c1ccco1 (stereo not given), the growth inhibition was 15.6% (inactive). With Cn1c(=O)n(CCCOc2ccc(Br)cc2)c2ccccc21 the growth inhibition was 9.45% (inactive). For O=C(Nc1nc2ccccc2n1CCOc1ccc(Cl)cc1)c1ccco1, the growth inhibition was 3.35% (inactive). With CCSc1nnc(NC(=O)CSc2nccn2-c2cccc(C)c2C)s1 the growth inhibition was 2.99% (inactive). In the case of Cc1ccc(NC(=O)N2CCC(c3nc4c(nnn4Cc4cccc(Cl)c4)c(=O)[nH]3)CC2)cc1, the growth inhibition is reported as -0.39% (inactive). For Cc1ccc(OCc2nc(C#N)c(N3CCN(Cc4ccccc4)CC3)o2)cc1, the growth inhibition was -9.19% (inactive). In the case of O=C(COn1nnc2ccc(C(F)(F)F)cc21)Nc1nnc(-c2ccccc2)o1, the growth inhibition is reported as -3.92% (inactive). With Clc1ccc(C2=Nn3c(nnc3-c3n[nH]c4c3CCC4)SC2)cc1Cl the growth inhibition was 1.98% (inactive). With CCOc1ccc(S(=O)(=O)Nc2cccc(Cl)c2)cc1 the growth inhibition was 20% (active). With CCCCCn1c(N2CCC(Cc3ccccc3)CC2)nc2c1c(=O)[nH]c(=O)n2C the growth inhibition was -11.3% (inactive). For CCn1cc(C(=O)O)c(=O)c2cnc(N3CCN(C(=O)Nc4ccccc4)CC3)nc21, the growth inhibition was 5.93% (inactive). In the case of COc1cccc(N2CC(C(=O)Nc3ccc(C(=O)OC(C)C)cc3)CC2=O)c1 (stereo not given), the growth inhibition is reported as 5.31% (inactive). With C=C(C)COc1ccc(-c2n[nH]c(C)c2Oc2ccccc2OC)c(O)c1 the growth inhibition was 0.02% (inactive). With O=C(Nc1nnc(-c2ccc(F)cc2)o1)c1ccco1 the growth inhibition was 1.59% (inactive). For N#CC1=C(SCC(=O)c2cc3ccccc3oc2=O)NC(=O)C(C#N)C12CCCC2 (stereo not given), the growth inhibition was 14.3% (inactive). With Cc1cccc(C)c1NC(=O)C(c1cccs1)N(Cc1ccco1)C(=O)Cn1nnc2ccccc21 (stereo not given) the growth inhibition was -8.04% (inactive). In the case of CC(C)Cn1c(=O)c(C(=O)Nc2cnccn2)c(O)c2ccccc21, the growth inhibition is reported as 16.1% (inactive). With Cc1cccc(N2C(N)=C(C#N)C(C#N)(C#N)C2c2ccccc2)c1 (stereo not given) the growth inhibition was -0.76% (inactive). For CN1C(=O)C2(OCC(COc3ccc(Cl)cc3)O2)c2ccccc21 (stereo not given), the growth inhibition was -7.83% (inactive). For COC(=O)c1ccc(NC(=O)CN2CCN(c3cccc(Cl)c3)CC2)cc1, the growth inhibition was -2.21% (inactive). In the case of CC(=Nc1ccc(O)cc1)c1sc2ccccc2c1O, the growth inhibition is reported as -1.71% (inactive). With COc1ccc(-c2nnc(SCc3cc(C)cc(C)c3)o2)cc1 the growth inhibition was -1.05% (inactive). In the case of COc1ccc(S(=O)(=O)Nc2ccc(S(=O)(=O)N3CCCCC3)cc2)cc1, the growth inhibition is reported as -5.18% (inactive). With Cc1nc2c(C(=O)NCCC3=CCCCC3)c[nH]n2c(=O)c1Cl the growth inhibition was 5.42% (inactive). With O=C(COc1ccc2ccccc2c1Br)N1CCN(c2ccccn2)CC1 the growth inhibition was -12.5% (inactive). For Brc1cc(Br)c2ncnc(N3CCCCC3)c2c1, the growth inhibition was 7.11% (inactive). With CCc1nnc(NC(=O)c2cccc(C(=O)Nc3nnc(CC)s3)n2)s1 the growth inhibition was 9.58% (inactive). For CCCc1nc(SCC(=O)N2CCC(Cc3ccccc3)CC2)c2c(=O)n(C)c(=O)n(C)c2n1, the growth inhibition was -7.24% (inactive). In the case of COc1ccccc1N1CCN(C(=O)COc2ccc(C)cc2Br)CC1, the growth inhibition is reported as 12.1% (inactive). With C=C(C)COc1ccc(-c2n[nH]c(C)c2-c2ccccc2)c(O)c1 the growth inhibition was 20.5% (active). With Fc1ccc(-n2c(Cc3ccccc3)nnc2SCc2nc(-c3cccs3)no2)cc1 the growth inhibition was -13.2% (inactive). With Clc1ccc(OCCn2ccnc2)c2ccccc12 the growth inhibition was 12.7% [at 50 µM] (inactive). With CC(C)(C)N1C(=O)Cc2c1nc(N)c1c(N)nc(N3CCCCC3CO)c(C#N)c21 (stereo not given) the growth inhibition was -2.72% (inactive). With CC1CCC(C(C)C)C(OC(=O)COC(=O)c2ccc(=O)[nH]c2)C1 (stereo not given) the growth inhibition was 1.53% (inactive). In the case of C=C(C)Cn1c(N2CCC(Cc3ccccc3)CC2)nc2c1c(=O)[nH]c(=O)n2C, the growth inhibition is reported as -2.32% (inactive).
